pIC50: −log10 of the molar value. Values after ≈ are worked out from the molar mass of the structure shown.
Legend:
Mus musculus [1] = experiment: Toxicity in DBA2 mouse assessed as change in platelet count at 75 mg/kg, ip QD administered on alternate days for 17 days measured on day 23 relative to control; format: organism-based; set-up: dose 75 mg/kg, route intraperitoneal; details: in vivo, 408 h
Outline: (§1)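 Healthy female DBA2 mice, 5–7 weeks old, five per group, received 75 mg/kg ip on days 1, 5, 9, 13 and 17. Vehicle was PET (PEG400/ethanol/Tween 80, 6:3:1), 5% glucose and DMSO, with final ethanol 15% and DMSO 10%. Controls received 100 µL vehicle. Body weight was measured every other day. At sacrifice on day 23, blood counts (hematocrit, WBC, granulocytes, platelets) and liver, kidney and spleen appearance and weight were assessed.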

NCI-H23 = experiment: Growth inhibition of human NCI-H23 cells after 48 hrs by sulforhodamine B assay; format: functional; details: NCI-H23, 48 h
Outline: (§2)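 NCI 60 human cancer cell line screen run at the National Cancer Institute. Cells had 48 h continuous exposure, and proliferation was read by sulforhodamine B staining. GI50 (50% growth inhibition) was taken from dose–response curves.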

NCI-H322M = experiment: Growth inhibition of human NCI-H322M cells after 48 hrs by sulforhodamine B assay; format: functional; outline: as §2
NCI-H460 = experiment: Growth inhibition of human NCI-H460 cells after 48 hrs by sulforhodamine B assay; format: functional; details: NCI-H460, 48 h; outline: as §2
COLO 205 = experiment: Growth inhibition of human COLO205 cells after 48 hrs by sulforhodamine B assay; format: functional; details: COLO 205, 48 h; outline: as §2
HCT-116 = experiment: Growth inhibition of human HCT116 cells after 48 hrs by sulforhodamine B assay; format: functional; details: HCT-116, 48 h; outline: as §2
HT-29 = experiment: Growth inhibition of human HT-29 cells after 48 hrs by sulforhodamine B assay; format: functional; details: HT-29, 48 h; outline: as §2
SF-268 = experiment: Growth inhibition of human SF268 cells after 48 hrs by sulforhodamine B assay; format: functional; details: SF-268, 48 h; outline: as §2
U-251 = experiment: Growth inhibition of human U251 cells after 48 hrs by sulforhodamine B assay; format: functional; details: U-251, 48 h
Outline: (§3)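 Tested in the NCI 60 human cancer cell line panel. Cells were exposed continuously for 48 h and proliferation was read by sulforhodamine B staining. GI50 (concentration for 50% growth inhibition), TGI (total growth inhibition) and LC50 were taken from dose–response curves.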

LOX IMVI = experiment: Growth inhibition of human LOXIMVI cells after 48 hrs by sulforhodamine B assay; format: functional; outline: as §2
Malme-3M = experiment: Growth inhibition of human MALME-3M cells after 48 hrs by sulforhodamine B assay; format: functional; details: read-out: pTGI; outline: as §2
M14 = experiment: Growth inhibition of human M14 cells after 48 hrs by sulforhodamine B assay; format: functional; details: M14, 48 h; outline: as §2
MDA-MB-435 = experiment: Growth inhibition of human MDA-MB-435 cells after 48 hrs by sulforhodamine B assay; format: functional; details: MDA-MB-435, 48 h; outline: as §2
SK-MEL-2 = experiment: Growth inhibition of human SK-MEL-2 cells after 48 hrs by sulforhodamine B assay; format: functional; details: SK-MEL-2, 48 h; outline: as §2
UACC-62 = experiment: Growth inhibition of human UACC62 cells after 48 hrs by sulforhodamine B assay; format: functional; details: UACC-62, 48 h; outline: as §3
OVCAR-4 = experiment: Growth inhibition of human OVCAR4 cells after 48 hrs by sulforhodamine B assay; format: functional; details: OVCAR-4, 48 h; outline: as §2
OVCAR-8 = experiment: Growth inhibition of human OVCAR8 cells after 48 hrs by sulforhodamine B assay; format: functional; details: OVCAR-8, 48 h; outline: as §2
SK-OV-3 = experiment: Growth inhibition of human SKOV3 cells after 48 hrs by sulforhodamine B assay; format: functional; details: SK-OV-3, 48 h; outline: as §3
SN12C = experiment: Growth inhibition of human SN12C cells after 48 hrs by sulforhodamine B assay; format: functional; outline: as §3
PC-3 = experiment: Growth inhibition of human PC3 cells after 48 hrs by sulforhodamine B assay; format: functional; details: PC-3, 48 h; outline: as §2
DU-145 = experiment: Growth inhibition of human DU145 cells after 48 hrs by sulforhodamine B assay; format: functional; details: DU-145, 48 h; outline: as §2
MDA-MB-231 = experiment: Growth inhibition of human MDA-MB-231 cells after 48 hrs by sulforhodamine B assay; format: functional; details: MDA-MB-231, 48 h; outline: as §2
MDA-MB-468 = experiment: Growth inhibition of human MDA-MB-468 cells after 48 hrs by sulforhodamine B assay; format: functional; details: MDA-MB-468, 48 h; outline: as §2
L1210 [2] = experiment: Antitumor activity against mouse L1210 cells xenografted in DBA2 mouse assessed as reduction in tumor volume at 50 mg/kg, ip QD administered on alternate days for 17 days measured on day 23; format: functional; details: route intraperitoneal
Outline: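 Female DBA2 mice, 5–7 weeks old, four per group. L1210 cells, passaged through a mouse, were washed three times in PBS and resuspended at 4.0 × 10^6 cells/mL. 100 µL (200,000 cells) was given sc to the flank on day 0. Vehicle-only controls. Tumor length and width were measured by caliper, and volume was compared on day 23.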

Mus musculus [3] = experiment: Toxicity in DBA2 mouse assessed as change in white blood count at 75 mg/kg, ip QD administered on alternate days for 17 days measured on day 23 relative to control; format: organism-based; set-up: dose 75 mg/kg, route intraperitoneal; details: in vivo, 408 h; outline: as §1
[4] = Solubility of the compound in water by multiscreen solubility; format: physicochemical
Outline: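 Aqueous solubility was measured with a modified Multiscreen Solubility filter-plate protocol. The assay ceiling is 500 µM, and two independent experiments were run.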

[5] = Growth inhibition of human NCI-ADR-RES cells after 48 hrs by sulforhodamine B assay; format: functional; outline: as §2
L1210 [6] = experiment: Cytotoxicity against mouse L1210 cells by MTT assay; format: functional, cell-based
CCRF-CEM = experiment: Growth inhibition of human CCRF-CEM cells after 48 hrs by sulforhodamine B assay; format: functional; outline: as §2
K562 = experiment: Growth inhibition of human K562 cells after 48 hrs by sulforhodamine B assay; format: functional; details: K562, 48 h; outline: as §2
MOLT-4 = experiment: Growth inhibition of human MOLT4 cells after 48 hrs by sulforhodamine B assay; format: functional; details: MOLT-4, 48 h; outline: as §2
HOP-62 = experiment: Growth inhibition of human HOP62 cells after 48 hrs by sulforhodamine B assay; format: functional; details: HOP-62, 48 h; outline: as §2
NCI-H226 = experiment: Growth inhibition of human NCI-H226 cells after 48 hrs by sulforhodamine B assay; format: functional; details: NCI-H226, 48 h; outline: as §2

Q: For `COc1ccc(/C=C(/C(C)=O)c2cc(OC)c(OC)c(OC)c2)cc1O`, which Activity (Mus musculus [1]) is on record?
A: Non-toxic

Q: And the GI50 (NCI-H23)?
A: 0.355 µM

Q: What about the TGI (NCI-H23; read-out: pTGI) of the same compound?
A: > 100 µM

Q: What about the GI50 (NCI-H322M) of the same compound?
A: 0.513 µM

Q: And the TGI (NCI-H322M; read-out: pTGI)?
A: > 100 µM

Q: And the GI50 (NCI-H460)?
A: 0.263 µM

Q: And the TGI (NCI-H460; read-out: pTGI (converted))?
A: 1.32 µM

Q: What about the GI50 (COLO 205) of the same compound?
A: 10.7 µM

Q: And the TGI (COLO 205; read-out: pTGI (converted))?
A: 37.2 µM

Q: What about the GI50 (HCT-116) of the same compound?
A: 0.331 µM

Q: What about the TGI (HCT-116; read-out: pTGI) of the same compound?
A: > 100 µM

Q: What about the GI50 (HT-29) of the same compound?
A: 3.63 µM

Q: What about the TGI (HT-29; read-out: pTGI (converted)) of the same compound?
A: 15.5 µM

Q: What about the GI50 (SF-268) of the same compound?
A: 0.363 µM

Q: And the TGI (SF-268; read-out: pTGI (converted))?
A: 16.6 µM

Q: And the GI50 (U-251)?
A: 0.324 µM

Q: What about the TGI (U-251; read-out: pTGI) of the same compound?
A: > 100 µM

Q: And the GI50 (LOX IMVI)?
A: 0.417 µM

Q: And the TGI (LOX IMVI; read-out: pTGI)?
A: > 100 µM

Q: What about the TGI (Malme-3M) of the same compound?
A: > 100 µM

Q: What about the GI50 (M14) of the same compound?
A: 0.209 µM

Q: What about the TGI (M14; read-out: pTGI) of the same compound?
A: > 100 µM

Q: And the GI50 (MDA-MB-435)?
A: 0.0257 µM

Q: And the TGI (MDA-MB-435; read-out: pTGI (converted))?
A: 0.0759 µM

Q: And the GI50 (SK-MEL-2)?
A: 0.513 µM

Q: What about the TGI (SK-MEL-2; read-out: pTGI) of the same compound?
A: > 100 µM

Q: What about the GI50 (UACC-62) of the same compound?
A: 0.151 µM

Q: What about the TGI (UACC-62; read-out: pTGI) of the same compound?
A: > 100 µM

Q: What about the GI50 (OVCAR-4) of the same compound?
A: 0.933 µM

Q: And the TGI (OVCAR-4; read-out: pTGI)?
A: > 100 µM

Q: What about the GI50 (OVCAR-8) of the same compound?
A: 0.372 µM

Q: What about the TGI (OVCAR-8; read-out: pTGI) of the same compound?
A: > 100 µM

Q: What about the GI50 (SK-OV-3) of the same compound?
A: 0.417 µM

Q: What about the TGI (SK-OV-3; read-out: pTGI) of the same compound?
A: > 100 µM

Q: What about the GI50 (SN12C) of the same compound?
A: 0.776 µM

Q: And the TGI (SN12C; read-out: pTGI)?
A: > 100 µM

Q: And the GI50 (PC-3)?
A: 0.191 µM

Q: What about the TGI (PC-3; read-out: pTGI) of the same compound?
A: > 100 µM

Q: And the GI50 (DU-145)?
A: 0.257 µM

Q: What about the TGI (DU-145; read-out: pTGI (converted)) of the same compound?
A: 0.813 µM

Q: And the GI50 (MDA-MB-231)?
A: 0.575 µM

Q: What about the TGI (MDA-MB-231; read-out: pTGI) of the same compound?
A: > 100 µM

Q: What about the GI50 (MDA-MB-468) of the same compound?
A: 0.17 µM

Q: What about the TGI (MDA-MB-468; read-out: pTGI (converted)) of the same compound?
A: 0.55 µM

Q: What about the inhibition in vivo at 50 mg/kg (L1210 [2]) of the same compound?
A: 35%

Q: And the Activity (Mus musculus [3])?
A: Non-toxic

Q: What about the solubility [4] of the same compound?
A: 456 µM (≈ 163 µg/mL)

Q: What about the GI50 [5] of the same compound?
A: 0.11 µM

Q: What about the pIC50 (L1210 [6]) of the same compound?
A: 6.35

Q: And the GI50 (CCRF-CEM)?
A: 0.398 µM

Q: What about the TGI (CCRF-CEM; read-out: pTGI) of the same compound?
A: > 100 µM

Q: And the GI50 (K562)?
A: 0.0407 µM

Q: And the TGI (K562; read-out: pTGI)?
A: > 100 µM

Q: What about the GI50 (MOLT-4) of the same compound?
A: 0.316 µM

Q: What about the TGI (MOLT-4; read-out: pTGI) of the same compound?
A: > 100 µM

Q: And the GI50 (HOP-62)?
A: 0.589 µM

Q: And the TGI (HOP-62; read-out: pTGI)?
A: > 100 µM

Q: And the GI50 (NCI-H226)?
A: 1 µM

Q: What about the TGI (NCI-H226; read-out: pTGI) of the same compound?
A: > 100 µM

Source: ChEMBL document CHEMBL1765023, “Acetyl analogs of combretastatin A-4: synthesis and biological studies” (Bioorg Med Chem, 2011)
